# Screening results from PubChem BioAssay.
# NR2E3 ag-1: activates human NR2E3 receptor. CHO-S Gal4-NCOR/VP16-NR2E3 two-hybrid, luciferase. inhibition of corepressor binding, % at 3.98 µM. actives 0.35% (n = 360,000). AID 602229;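 active = inhibition above the mean of all tested compounds plus 3 SD, cut at about 70% in these data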;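 note: 0% = DMSO with NR2E3 transfected cells and 100% = cells lacking NR2E3 construct; higher means lower luciferase signal from less NR2E3 corepressor binding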
# NR2E3 ag-2: NR2E3 (human) agonism | GST-NR2E3/biotin-RetCOR TR-FRET, 1536-well | inhibition of corepressor binding, % at 4.78 µM | actives 0.12% (n = 320,000) | Q9Y5X4;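 active = percent inhibition above the cutoff of mean plus 3 SD of all tested compounds, set per screening campaign, cut at about 20% in these data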;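 note: 0% = DMSO wells and 100% = biotin wells as full block of FRET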
#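 system = GST-tagged NR2E3 plus biotinylated RetCOR corepressor | input = 1.35 nM GST-NR2E3 | also added = 7 nM biotin-RetCOR | schedule = 5 h incubation at 4 °C | measured by = TR-FRET with europium anti-GST and streptavidin-D2, 340 nm excitation | read-out = percent loss of FRET ratio relative to control wells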
# MC4R barr agon: human MC4R agonism via beta-arrestin | P32245 | U2OS MC4R beta-arrestin complementation, luminescence; percent of melanotan II response, DMSO zero | AID 540308 | activation, % at 8.9 µM | actives 0.98% (n = 360,000);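 active = activation above a per-plate cutoff, the mean activation of sample wells on that plate plus 3 SD, cut at about 8% in these data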
# PG9 Ab binder: binds the HIV-1 gp120 antibody PG9. TR-FRET gp120-PG9 antibody binding. inhibition, % at 6.7 µM. actives 0.43% (n = 360,000); in the data active = inhibition above about 8.5%
# MC4R antagonist: antagonists of human melanocortin 4 receptor (MC4R); P32245; MC4R-expressing cells, MTII-stimulated cAMP, LANCE TR-FRET; inhibition, % at 6.5 µM; actives 0.48% (n = 360,000); AID 540295;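 active = inhibition above its plate's cutoff, the mean of tested wells on that plate plus 3 SD, cut at about 29% in these data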;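 note: 0% = Melanotan II alone and 100% = Melanotan II plus saturating MCL0020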
#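 Material – human MC4R-expressing U2OS cells · Repeats – no replicates · Detection – TR-FRET with Eu-cAMP and labeled anti-cAMP, 671 nm · Times – compound 30 min, challenge 1 h, detection 1 h · Compound – single nominal compound dose of 6.5 µM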
# NR1D1 modulator: Rev-erb alpha (human) modulation | P20393 | Rev-erbα–FITC-DNA binding, fluorescence polarization, 90 min | activity, % at 10 µM | actives 0.79% (n = 370,000);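 active = activity above about 14%, limit read from the data; passing the limit was not always enough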;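 note: 0% = DMSO wells with 35 nM protein and 100% = DMSO wells with 750 nM protein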
# Target sequence (P20393 whole entry, looked up): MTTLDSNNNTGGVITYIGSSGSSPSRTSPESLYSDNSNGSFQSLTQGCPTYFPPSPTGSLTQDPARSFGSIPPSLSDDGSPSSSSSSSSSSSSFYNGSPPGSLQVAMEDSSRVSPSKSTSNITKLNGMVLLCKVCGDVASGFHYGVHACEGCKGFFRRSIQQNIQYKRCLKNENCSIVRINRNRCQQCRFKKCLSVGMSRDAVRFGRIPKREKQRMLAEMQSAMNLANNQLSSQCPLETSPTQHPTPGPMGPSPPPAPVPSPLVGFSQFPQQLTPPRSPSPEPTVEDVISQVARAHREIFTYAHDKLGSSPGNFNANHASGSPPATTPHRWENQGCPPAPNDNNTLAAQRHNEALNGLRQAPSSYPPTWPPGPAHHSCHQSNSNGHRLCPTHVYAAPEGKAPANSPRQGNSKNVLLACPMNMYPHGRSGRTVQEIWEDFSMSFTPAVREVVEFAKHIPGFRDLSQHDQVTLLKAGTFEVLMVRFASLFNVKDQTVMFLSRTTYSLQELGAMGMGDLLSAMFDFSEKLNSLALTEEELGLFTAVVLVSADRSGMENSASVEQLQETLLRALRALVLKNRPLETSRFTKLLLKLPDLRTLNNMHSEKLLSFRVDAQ
# NR2E3 ag conf: confirmation of human NR2E3 agonists; inhibition, % at 3.98 µM; actives 51% (n = 2,300); shares compounds with NR2E3 ag-1; CHO-S mammalian two-hybrid NR2E3-NCOR, luciferase luminescence;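 active = average inhibition above a cutoff equal to the mean inhibition of all tested compounds plus one SD, cut at about 70% in these data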;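 note: 0% = DMSO in NR2E3 cells and 100% = DMSO in cells lacking NR2E3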
# VP16 counter: counter-screen for NR2E3 agonists: GAL4-VP16 reporter inhibitors; shares compounds with NR2E3 ag-1; CHO-S GAL4-VP16 luciferase reporter, luminescence; inhibition, % at 3.98 µM; actives 29% (n = 2,300);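 active = mean inhibition above a cutoff equal to the average over all tested compounds plus one standard deviation, cut at about 70% in these data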;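 note: luciferase from a UAS reporter driven by GAL4-VP16 transactivation; 0% = DMSO with VP16-transfected cells and 100% = DMSO with cells lacking VP16; higher means less reporter light so more repression of VP16 activity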
# The depositor's hits bear a star; · = no result given. Hits are enriched below; roughly 2.7% of the tested compounds scored in any of these assays.
SMILES,NR2E3 ag-1,NR2E3 ag-2,MC4R barr agon,PG9 Ab binder,MC4R antagonist,NR1D1 modulator,NR2E3 ag conf,VP16 counter
Brc1cnc(N2CCOCC2)nc1N1CCCCC1,-5,-1,-1,0,11,-2,·,·
O=C(CCl)N1CCN2C(=O)c3ccccc3C12c1ccc(Cl)cc1 (centres undefined),-21,-5,-3,0,15,-1,·,·
Cc1nn(Cc2ccccc2Cl)c2sc(C(=O)Nc3nccs3)cc12,-16,5,7,5,-6,15,·,·
O=[N+]([O-])c1ccc2[nH]c(O)c(N=Nc3ccc(F)cc3)c2c1,6,2,0,1,12,0,·,·
Cn1c(Sc2nc3ccccc3n2C)nc2ccccc21,76*,-2,0,0,-6,-4,58,19
Cc1cc(C)n(Cc2ccc(C(=O)O)cc2)n1,-13,1,2,0,1,2,·,·
Fc1ccc2c(c1)C(c1ccncc1)=NNC(c1ccccc1)=N2,-8,4,-1,-3,5,8,·,·
COc1ccc(-c2cc(C(=O)NCC3CCCO3)on2)cc1OC (centres undefined),-15,2,-1,-1,8,0,·,·
O=C(Nc1nc(-c2ccc(S(=O)(=O)N3CCCC3)cc2)cs1)c1ccco1,-19,3,-1,1,11,3,·,·
c1ccc(-c2csc3ncnc(NCC4COc5ccccc5O4)c23)cc1 (centres undefined),91*,2,-1,0,-26,4,98*,89*
Cc1ccc(S(=O)(=O)N2[C@@H](c3ccc(Cl)cc3)C(C(=O)O)=CC[C@H]2c2ccc(C(C)C)cc2)cc1,70,1,0,-1,1,1,87*,48
CC1=C(C(=O)Nc2ccc(F)c(F)c2)C(c2cccs2)NC(=S)N1 (centres undefined),-12,2,-1,-2,16,2,·,·
O=C(COc1ccccc1)NCc1ccco1,9,·,0,1,7,-10,·,·
Cc1cccc(Nc2nc(NCc3ccco3)c3ccccc3n2)c1,74*,5,0,0,-3,7,100*,87*
O=C(NCCc1csc(-c2ccccc2)n1)c1c(F)cccc1F,8,0,1,0,14,-6,·,·
CCc1ccc(-c2nc(CSCC(=O)NC3CC3)c(C)o2)cc1,111*,2,-4,0,1,-3,98*,97*
Clc1ccc(OCCn2cnc3ccccc32)c(Cl)c1,-56,-3,-1,0,-4,2,·,·
Cc1ccc(C2(c3ccc(C)cc3)CC2C(=O)Nc2ccc([N+](=O)[O-])cc2O)cc1 (centres undefined),100*,0,-3,0,14,3,99*,90*
CCC(=O)NC(=S)Nc1ccc(-c2nc3ccc(C)cc3s2)cc1,-77,3,-1,-1,17,3,·,·
CN(CC(=O)NCc1ccc(F)cc1)CC(=O)Nc1ccc(Cl)c(C(F)(F)F)c1,94*,1,9.0*,0,9,4,53,49
CCOC(=O)c1sc(NC(=O)CN2C(=O)NC3(CC(C)CC(C)(C)C3)C2=O)c(C(=O)OCC)c1C (centres undefined),-29,-4,1,-1,18,2,·,·
O=C(CCN1C(=O)/C(=C/c2cccs2)SC1=S)Nc1cccc(O)c1,14,4,3,-5,-5,-1,·,·
COC(=O)Cc1c(C)c2ccc(OC3CCCCC3=O)c(C)c2oc1=O (centres undefined),72*,0,-2,-1,1,-2,40,42
c1ccc(-c2nc(-c3ccncc3)no2)cc1,-59,0,-2,-2,5,1,·,·
Cc1ccc(S(=O)(=O)Nc2ccc3nc(C)sc3c2)c(C)c1,67,0,0,1,5,1,72*,64
SMILES,NR2E3 ag-1,NR2E3 ag-2,MC4R barr agon,PG9 Ab binder,MC4R antagonist,NR1D1 modulator,NR2E3 ag conf,VP16 counter
Cc1ccc(NC(=O)C2CCN(S(=O)(=O)c3ccc4c(c3)NC(=O)C(C)S4)CC2)cc1Cl (centres undefined),105*,-1,-1,-2,7,2,98*,85*
COc1ccc2sc(-c3ccccc3OC)c(-c3ccc(OCCN4CCOCC4)cc3)c2c1,16,·,1,·,5,·,·,·
CC(=O)CSc1nnc(-c2ccc3c(c2)OCO3)o1,-120,1,-2,-2,-2,0,·,·
Cc1c(OCC(=O)Nc2cccnc2)ccc2c3c(c(=O)oc12)CCC3,-14,2,-4,-1,3,4,·,·
COc1cccc(-c2cc(C(=O)Nc3cc(C)n(Cc4ccc(Cl)cc4)n3)no2)c1,0,-1,-1,-1,-10,-5,·,·
CC(=O)Nc1ccc(NC(=O)c2ccc(N(C)S(=O)(=O)c3ccc(C)cc3)cc2)cc1,-1,-2,0,-3,-1,-2,·,·
C[C@H](O)[C@@H]1C(=O)N2CCc3ccc(-c4cccc(F)c4)cc3[C@@H]2C[C@@H]1N(C)C(=O)C(C)(C)C,-29,·,-2,2,-2,4,·,·
CCc1ccc([C@@H]2CC=C(C(=O)O)[C@H](c3ccc(Cl)cc3)N2S(=O)(=O)c2ccc(C)cc2)cc1,76*,4,0,0,1,-4,56,40
Cc1cc(C)c(S(=O)(=O)c2ccc(Cl)cc2)c(Cl)n1,-2,2,1,1,9,1,·,·
COc1cc(F)cc(-c2ccc3c(c2)c(-c2cccs2)c(-c2cc(OC)cc(OC)c2)n3C)c1,-47,2,-1,-3,-8,4,·,·
Cc1cc(N/N=C/c2ccc(F)cc2)nc(-n2nc(C)cc2C)n1,94*,-1,-1,-1,-6,3,3,25
COCc1cc(=O)n2[nH]c(C)c(-c3ccc(Cl)cc3)c2n1,51,·,-3,-4,17,-8,42,35
CN(C)S(=O)(=O)Oc1cccc(C(=O)Nc2ccc(Cl)cc2)c1,60,1,0,-3,1,-1,30,7
O=C(Nc1ccc2c(c1)Cc1cc([N+](=O)[O-])ccc1-2)C(F)(F)F,-19,·,1,-2,0,9,·,·
COc1ccc(C(=O)c2sc(Nc3ccccc3)nc2N)cc1OC,102*,-2,-1,-3,-15,6,80*,62
COC(C(=O)C(O)C(C)O)C1Cc2cc3cc(OC4CC(OC5CC(O)C(O)C(C)O5)C(O)C(C)O4)c(C)c(O)c3c(O)c2C(=O)C1OC1CC(OC2CC(OC3CC(O)C(OC)C(C)O3)C(O)C(C)O2)C(O)C(C)O1 (centres undefined),96*,·,-2,-10,0,1,93*,75*
